Results on 15 compounds are retold here after ChEMBL document CHEMBL1157414, “Cytotoxic dihydroagarofuranoid sesquiterpenes from the seeds of Celastrus orbiculatus” (J Nat Prod, 2008).

By IC50 is commonly meant the concentration needed to halve the response being measured. Low values mean higher potency, high ones lower potency.

SMILES strings stand for the structures.

The test system of experiment [1] is HL-60. Description: Cytotoxicity against human HL60 cells at 10 uM after 72 hrs by MTT assay. The experiment is classed as functional. The method in brief:
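MTT was added for 4 h at 37 °C, followed by extraction buffer (10% SDS, 5% isobutanol, 0.01 M HCl) overnight at 37 °C. Absorbance was read at 570 nm, with etoposide as positive control.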
A general note: Tetrazolium dyes change colour on reduction, which living cells bring about.

The test system of experiment [2] is HL-60. Description: Cytotoxicity against human HL60 cells after 72 hrs by MTT assay. Conditions: HL-60, 72 h. The experiment is classed as functional, cell-based. In short, it runs like this:
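HL-60 human leukemia cells were plated in 96-well plates and exposed in triplicate to graded concentrations for 72 h. MTT was added for 4 h at 37 °C, then extraction buffer (10% SDS, 5% isobutanol, 0.01 M HCl) overnight at 37 °C. Absorbance was read at 570 nm.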

Consider `CC(=O)O[C@@H]1[C@H]2C[C@H](OC/C=C/c3ccccc3)[C@]3(C)[C@@H](OC(C)=O)[C@@H](OC(=O)c4ccccc4)C[C@@H](C)[C@@]13OC2(C)C`, for which, in experiment [1], the Activity is on record as <50%.

Take `CCCC(=O)O[C@@H]1[C@@H]2[C@@H](OC(C)=O)[C@]3(OC2(C)C)[C@H](C)CC[C@H](OC(=O)c2ccccc2)[C@@]3(C)[C@@H]1OC(=O)c1ccccc1`: it took 5.3 µM to reach half-maximal inhibition in experiment [2] (IC50). As for `CC(=O)O[C@H]1CC[C@@H](C)[C@]23OC(C)(C)[C@H](C[C@H](OC(=O)c4ccccc4)[C@]12C)[C@H]3O`, the Activity in experiment [1] is <50%.

`CC(=O)O[C@H]1C[C@@H]2[C@@H](OC(=O)c3ccccc3)[C@]3(OC2(C)C)[C@H](C)CC[C@H](OC(=O)c2ccccc2)[C@@]13C` came in with an IC50 in experiment [2] of 2.8 µM.

Consider `CC(=O)O[C@H]1C[C@@H](C)[C@@]23C[C@@H](C[C@H](OC(C)=O)[C@]2(C)[C@H]1OC/C=C/c1ccccc1)C(C)(C)O3`, for which 3.3 µM corresponded to half-maximal inhibition in experiment [2] (IC50).

Regarding `CC(=O)O[C@@H]1[C@H]2[C@@H](O)[C@@H](OC(=O)c3ccccc3)[C@]3(C)[C@@H](O)CC[C@@H](C)[C@@]13OC2(C)C`, in experiment [1], the Activity is given as <50%.

With `CC(=O)O[C@@H]1[C@H]2C[C@H](OC/C=C/c3ccccc3)[C@]3(C)[C@@H](OC(C)=O)[C@@H](O)C[C@@H](C)[C@@]13OC2(C)C`, the Activity in experiment [1] is listed as <50%. For `CC(=O)O[C@H]1C[C@](C)(O)[C@@]23C[C@@H](C[C@H](OC(=O)/C=C/c4ccccc4)[C@]2(C)[C@H]1OC(C)=O)C(C)(C)O3`, the Activity in experiment [1] is recorded as <50%. For the compound `CC(=O)O[C@H]1CC[C@@H](CO)[C@]23OC(C)(C)[C@H](C[C@H](OC(=O)c4ccccc4)[C@]12C)[C@H]3OC(=O)c1ccccc1`, the Activity in experiment [1] is <50%. With `C[C@@H]1CC[C@H](OC(=O)c2ccccc2)[C@@]2(C)[C@H](OC(=O)c3ccccc3)[C@H](OC(=O)c3ccccc3)[C@@H]3[C@@H](O)[C@]12OC3(C)C`, the Activity in experiment [1] is listed as <50%. On to `CC(=O)O[C@@H]1[C@H]2[C@@H](O)[C@@H](OC(=O)c3ccccc3)[C@]3(C)[C@@H](OC/C=C/c4ccccc4)CC[C@@H](C)[C@@]13OC2(C)C`, for which 8.3 µM corresponded to half-maximal inhibition in experiment [2] (IC50).

For the compound `CC(=O)O[C@@H]1[C@H]2[C@@H](OC(=O)c3ccccc3)[C@H](OC(=O)c3ccccc3)[C@]3(C)[C@@H](OC(=O)c4ccccc4)CC[C@@H](C)[C@@]13OC2(C)C`, the Activity in experiment [1] is given as <50%.

In the case of `CC(=O)O[C@@H]1[C@@H]2[C@@H](OC(C)=O)[C@]3(OC2(C)C)[C@H](C)CC[C@H](O)[C@@]3(C)[C@@H]1OC(=O)c1ccccc1`, the Activity in experiment [1] is recorded as <50%. As for `CC(=O)O[C@@H]1[C@@H]2[C@@H](OC(C)=O)[C@]3(OC2(C)C)[C@H](C)CC[C@H](OC(C)=O)[C@@]3(C)[C@H]1OC(=O)c1ccccc1`, 6.8 µM corresponded to half-maximal inhibition in experiment [2] (IC50).

Regarding `CC(=O)O[C@@H]1[C@@H]2[C@@H](OC(C)=O)[C@]3(OC2(C)C)[C@H](C)CC[C@H](OC(=O)c2ccccc2)[C@@]3(C)[C@@H]1OC(=O)c1ccccc1`, in experiment [1], the Activity is on record as <50%.
